Tests used:
[1] = system: Influenza A virus; assay: Antiviral activity against Influenza A virus A/PR/8/34(H1N1) infected in MDCK cells assessed as reduction in virus-induced cytopathic effect after 3 days by microscopic method; assay type: functional, organism-based, A/Puerto Rico/8/1934(H1N1); conditions: Influenza A virus, A/Puerto Rico/8/1934(H1N1), MDCK, 72 h
In short: (§1)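 Semi-confluent MDCK cells were infected at an MOI of 0.0004 PFU/cell in Ultra-MDCK infection medium with 2 μg/mL TPCK-trypsin, together with compounds. After 3 days at 35 °C, CPE was scored by microscopy and confirmed by MTS formazan viability. EC50 is the concentration giving 50% inhibition of virus-induced CPE. Values are means of two to five independent tests.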

[2] = system: Influenza A virus; assay: Antiviral activity against Influenza A virus A/PR/8/34(H1N1) infected in MDCK cells after 3 days by MTS assay; assay type: functional, organism-based, A/Puerto Rico/8/1934(H1N1); conditions: Influenza A virus, A/Puerto Rico/8/1934(H1N1), MDCK, 72 h; in short: as §1
[3] = system: Influenza A virus; assay: Antiviral activity against Influenza A virus A/Virginia/ATCC3/2009(H1N1pdm) infected in MDCK cells assessed as reduction in virus-induced cytopathic effect after 3 days by microscopic method; assay type: functional, organism-based, Influenza A virus (A/Virginia/03/2009(H1N1)); conditions: 72 h; in short: as §1
[4] = system: Influenza A virus; assay: Antiviral activity against Influenza A virus A/Virginia/ATCC3/2009(H1N1pdm) infected in MDCK cells after 3 days by MTS assay; assay type: functional, organism-based, Influenza A virus (A/Virginia/03/2009(H1N1)); conditions: 72 h; in short: as §1
[5] = system: H3N2 subtype; assay: Antiviral activity against Influenza A virus A/HK/7/87(H3N2) infected in MDCK cells assessed as reduction in virus-induced cytopathic effect after 3 days by microscopic method; assay type: functional, organism-based; conditions: A/Hong Kong/7/1987(H3N2), 72 h; in short: as §1
[6] = system: H3N2 subtype; assay: Antiviral activity against Influenza A virus A/HK/7/87(H3N2) infected in MDCK cells after 3 days by MTS assay; assay type: functional, organism-based; conditions: A/Hong Kong/7/1987(H3N2), 72 h; in short: as §1
[7] = system: Influenza B virus; assay: Antiviral activity against Influenza B virus B/Ned/537/05 infected in MDCK cells assessed as reduction in virus-induced cytopathic effect after 3 days by microscopic method; assay type: functional, organism-based; conditions: B/Ned/537/05, MDCK, 72 h
In short: (§2)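 Semi-confluent MDCK cells were infected at an MOI of 0.0004 PFU/cell in Ultra-MDCK infection medium with 2 μg/mL TPCK-trypsin, together with compounds. After 3 days at 35 °C, CPE was scored by microscopy and confirmed by MTS formazan viability. Values are means of two to five independent tests.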

[8] = system: Influenza B virus; assay: Antiviral activity against Influenza B virus B/Ned/537/05 infected in MDCK cells after 3 days by MTS assay; assay type: functional, organism-based; conditions: B/Ned/537/05, MDCK, 72 h; in short: as §2
[9] = system: MDCK; assay: Cytotoxicity against MDCK cells assessed as reduction in cell viability after 3 days by MTS assay; assay type: cell-based, Canis lupus familiaris; conditions: dog, mdck, 72 h
[10] = Cytotoxicity against MDCK cells assessed as alteration in cell morphology after 3 days by microscopic method; assay type: cell-based, Canis lupus familiaris; conditions: dog
In short: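 Mock-infected MDCK cells were treated with compounds in parallel with the antiviral assay, 3 days at 35 °C. MCC is the concentration causing minimal change in cell morphology by microscopy. CC50 is the 50% cytotoxic concentration by MTS formazan viability assay.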

[11] = system: Influenza A virus; assay: Antiviral activity against Influenza A virus A/PR/8/34(H1N1) GFP-fused pseudotyped lentiviral particle expressing H1-HA/N1-NA infected in MDCK cells assessed as inhibition of pseudoparticle entry at 10 uM after 3 days by flow cytometry relative to control; assay type: functional; conditions: A/Puerto Rico/8/1934(H1N1), 72 h
In short: (§3)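 MDCK cells were seeded at 7500/well and one day later were exposed to compounds plus GFP lentiviral pseudoparticles bearing A/PR/8/34 H1-HA and N1-NA, with HA0 activated by trypsin. After 3 days the cells were trypsinized, fixed in paraformaldehyde and analysed for GFP by flow cytometry. Entry inhibition was taken as the reduction in GFP signal. Data are the mean ± SEM of four independent experiments.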

[12] = system: Influenza A virus; assay: Antiviral activity against Influenza A virus A/PR/8/34(H1N1) GFP-fused pseudotyped lentiviral particle expressing H1-HA/N1-NA infected in MDCK cells assessed as inhibition of pseudoparticle entry at 2 uM after 3 days by flow cytometry relative to control; assay type: functional; conditions: A/Puerto Rico/8/1934(H1N1), 72 h; in short: as §3
[13] = Selectivity index, ratio of MCC for MDCK cells to EC50 for Influenza A virus A/PR/8/34(H1N1) infected in MDCK cells assessed as reduction in virus-induced cytopathic effect by microscopic method; assay type: toxicity, cell-based; conditions: dog, read-out: Selectivity Index
In short: (§4)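 Selectivity index is MCC divided by EC50. MCC comes from microscopy of mock-infected MDCK cells. EC50 comes from microscopic scoring of virus-induced CPE in MDCK cells infected at an MOI of 0.0004 PFU/cell with TPCK-trypsin. Both readings were taken after 3 days at 35 °C.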

[14] = Selectivity index, ratio of MCC for MDCK cells to EC50 for Influenza A virus A/Virginia/ATCC3/2009(H1N1pdm) infected in MDCK cells assessed as reduction in virus-induced cytopathic effect by microscopic method; assay type: toxicity, cell-based; conditions: dog, read-out: Selectivity Index; in short: as §4
[15] = Selectivity index, ratio of MCC for MDCK cells to EC50 for Influenza A virus A/HK/7/87(H3N2) infected in MDCK cells assessed as reduction in virus-induced cytopathic effect by microscopic method; assay type: toxicity, cell-based; conditions: dog, read-out: Selectivity Index; in short: as §4
[16] = Selectivity index, ratio of MCC for MDCK cells to EC50 for Influenza B virus B/Ned/537/05 infected in MDCK cells assessed as reduction in virus-induced cytopathic effect by microscopic method; assay type: toxicity, cell-based; conditions: dog, read-out: Selectivity Index; in short: as §4
[17] = Selectivity index, ratio of MCC for MDCK cells to EC50 for Influenza B virus B/HK/05/72 infected in MDCK cells assessed as reduction in virus-induced cytopathic effect by microscopic method; assay type: toxicity, cell-based; conditions: dog, read-out: Selectivity Index; in short: as §4
[18] = system: Human coronavirus 229E; assay: Antiviral activity against Human coronavirus 229E infected in HEL299 cells assessed as reduction in virus induced cytopathic effect after 5 days by microscopic method; assay type: functional, organism-based; conditions: HEL 299, 120 h
In short: (§5)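 Confluent HEL 299 cells in medium with 2% FCS were exposed to HCoV-229E (100 CCID50/well) together with compounds and held for 5 days at 35 °C. EC50 (CPE reduction) and MCC (minimal morphology change) were determined by microscopy. SI is MCC/EC50.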

[19] = Cytotoxicity against HEL299 cells assessed as changes in cell morphology after 5 days by microscopic method; assay type: cell-based, HEL 299; conditions: human; in short: as §5
[20] = system: Human coronavirus 229E; assay: Antiviral activity against Human coronavirus 229E infected in human A549 cells assessed as reduction in virus RNA level after 3 days by qRT-PCR method; assay type: functional; conditions: A549, 72 h
In short: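 Confluent A549 cells were infected with HCoV-229E in 2% FCS medium with compounds present. The inoculum was removed at 1 h and compounds were kept on at 35 °C. Supernatants were harvested at day 3, lysed at 75 °C for 10 min, and viral genome copies counted by one-step qRT-PCR.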

[21] = Cytotoxicity against human A549 cells assessed as changes in cell morphology after 3 days by microscopic method; assay type: cell-based
In short: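 Mock-infected A549 cells were incubated with compounds for 3 days. MCC is the concentration causing minimal change in cell morphology by microscopy.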

[22] = Selectivity index, ratio of MCC for HEL299 cells to EC50 for Human coronavirus 229E infected in HEL299 cells; assay type: toxicity, cell-based; conditions: read-out: Selectivity Index; in short: as §5

SMILES | EC50 [1] | EC50 [2] | EC50 [3] | EC50 [4] | EC50 [5] | EC50 [6] | EC50 [7] | EC50 [8] | CC50 [9] | MCC at 72 h [10] | EC50 [18] | MCC at 120 h [19] | EC90 [20] | EC99 [20] | MCC at 72 h [21] | other results
CCCCCCCCCCOCc1cn(CCOCCOCCOCCOCc2cn([C@H]3C(=O)N[C@@H]4Cc5ccc(c(Cl)c5)Oc5cc6cc(c5O)Oc5ccc(cc5Cl)[C@@H](O[C@@H]5O[C@H](CO)[C@@H](O)[C@H](O)[C@H]5NC(C)=O)[C@H]5NC(=O)[C@H](NC(O)[C@@H]6NC(=O)[C@@H](NC4=O)c4cc(O)cc(c4)Oc4cc3ccc4O)c3ccc(O)c(c3)-c3c(O)cc(O)cc3[C@H](C(=O)O)NC5=O)nn2)nn1 (stereo partly drawn) | 1600 nM | 1500 nM | 1800 nM | 1800 nM | 1600 nM | 1300 nM | > 100000 nM | < 800 nM | ≥ 82000 nM | ≥ 20 µM |  |  |  |  |  | inhibition at 10 µM [11]: 92%; inhibition at 2 µM [12]: 56%
CCCCSC1=C(SCCCC)C(=O)N(CCOCCOCCOCCOCc2cn(C3C(=O)N[C@@H]4Cc5ccc(c(Cl)c5)Oc5cc6cc(c5O)Oc5ccc(cc5Cl)[C@@H](O[C@@H]5O[C@H](CO)[C@@H](O)[C@H](O)[C@H]5NC(C)=O)[C@H]5NC(=O)[C@H](NC(O)[C@@H]6NC(=O)[C@@H](NC4=O)c4cc(O)cc(c4)Oc4cc3ccc4O)c3ccc(O)c(c3)-c3c(O)cc(O)cc3[C@H](C(=O)O)NC5=O)nn2)C1=O (stereo partly drawn) | 4800 nM | 5800 nM | 9500 nM | 8600 nM | 5300 nM | 6000 nM | 5500 nM | 4900 nM | > 100000 nM | 100 µM | 8900 nM | ≥ 100 µM | 8600 nM | 29 µM | > 50 µM | selectivity ratio [13]: 16; selectivity ratio [14]: 16; selectivity ratio [15]: 16; selectivity ratio [16]: 16; selectivity ratio [17]: 16
CCCCCCCCCCCCS(=O)(=O)N[C@H]1C(=O)N[C@@H]2Cc3ccc(c(Cl)c3)Oc3cc4cc(c3O)Oc3ccc(cc3Cl)[C@@H](O[C@@H]3O[C@H](CO)[C@@H](O)[C@H](O)[C@H]3NC(C)=O)[C@H]3NC(=O)[C@H](NC(O)[C@@H]4NC(=O)[C@@H](NC2=O)c2cc(O)cc(c2)Oc2cc1ccc2O)c1ccc(O)c(c1)-c1c(O)cc(O)cc1[C@H](C(=O)O)NC3=O (stereo partly drawn) | 400 nM | 800 nM | > 100000 nM | 1600 nM | < 800 nM | < 800 nM | < 800 nM | < 800 nM | 4500 nM | 4 µM | 1800 nM | 20 µM | 2800 nM | 4.7 µM | 50 µM | selectivity ratio [22]: 13
